Test results taken from ChEMBL document CHEMBL4673287, “Synthesis and biological evaluation of novel antipsychotic trans-4-(2-(1,2,4,5-tetrahydro-3H-benzo[d]azepin-3-yl)ethyl)cyclohexan-1-amine derivatives targeting dopamine/serotonin receptor subtypes” (Bioorg Med Chem Lett, 2021).

Columns and labels:
[1] = target: Histamine H1 receptor (Homo sapiens) (UniProt P35367); test: Displacement of [3H]-pyrilamine from human H1 histamine receptor expressed in human HEK293 cells at 10 uM relative to control; format: cell-based
[2] = target: T1, D(3) dopamine receptor (Homo sapiens, UniProt P35462); test: Displacement of [3H]methyl-spiperone from recombinant human D3 receptor expressed in CHO cells; format: cell-based
[3] = target: T2, 5-hydroxytryptamine receptor 2A (Homo sapiens, UniProt P28223); test: Displacement of [3H]ketanserin from recombinant human 5-HT2A receptor expressed in human HEK293 cells at 10 uM relative to control; format: cell-based
[4] = target: T3, 5-hydroxytryptamine receptor 1A (Homo sapiens, UniProt P08908); test: Displacement of [3H]OH-DPAT from recombinant human 5-HT1A receptor expressed in human HEK293 cells; format: cell-based
T3 sequence (P08908 whole entry): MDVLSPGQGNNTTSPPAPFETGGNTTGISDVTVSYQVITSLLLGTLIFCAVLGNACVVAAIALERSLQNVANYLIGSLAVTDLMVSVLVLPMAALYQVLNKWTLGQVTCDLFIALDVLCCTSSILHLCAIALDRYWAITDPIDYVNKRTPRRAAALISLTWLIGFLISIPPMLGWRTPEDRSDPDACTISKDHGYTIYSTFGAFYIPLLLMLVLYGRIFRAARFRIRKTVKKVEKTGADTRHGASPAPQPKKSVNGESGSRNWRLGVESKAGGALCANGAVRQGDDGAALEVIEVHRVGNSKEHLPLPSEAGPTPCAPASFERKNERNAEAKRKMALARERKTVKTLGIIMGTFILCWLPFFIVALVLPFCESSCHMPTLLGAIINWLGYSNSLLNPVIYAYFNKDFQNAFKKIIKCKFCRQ
How it was run: (§1)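 Eight-concentration displacement curves, two independent experiments in duplicate, value is the mean Ki.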

[5] = target: Adrenergic receptor alpha-1 (Rattus norvegicus) (UniProt P15823+P23944+P43140); test: Displacement of [3H]-prazosin from adrenergic alpha1 in rat cerebral cortex at 10 uM relative to control; format: tissue-based
[6] = target: T4, D(2) dopamine receptor (Homo sapiens, UniProt P14416); test: Displacement of [3H]-spiperone from recombinant human D2L receptor expressed in CHO cells; format: cell-based; how it was run: as §1
[7] = target: T4, D(2) dopamine receptor; test: Displacement of [3H]-spiperone from recombinant human D2L receptor expressed in CHO cells at 10 uM relative to control; format: cell-based
[8] = target: T5, 5-hydroxytryptamine receptor 1A (Homo sapiens) (UniProt P08908); test: Displacement of [3H]OH-DPAT from recombinant human 5-HT1A receptor expressed in human HEK293 cells at 10 uM relative to control; format: cell-based
T5 sequence (whole entry): T3 sequence (P08908 whole entry)

[9] = target: T1, D(3) dopamine receptor; test: Displacement of [3H]methyl-spiperone from recombinant human D3 receptor expressed in CHO cells at 10 uM relative to control; format: cell-based
[10] = target: T2, 5-hydroxytryptamine receptor 2A; test: Displacement of [3H]ketanserin from recombinant human 5-HT2A receptor expressed in human HEK293 cells; format: cell-based; how it was run: as §1
[11] = Metabolic stability in rat liver microsomes assessed as intrinsic clearance; format: ADME, Microsome; conditions: read-out: CLH
[12] = Metabolic stability in human liver microsomes assessed as intrinsic clearance; format: ADME, Microsome; conditions: read-out: CLH
[13] = Metabolic stability in human liver microsomes assessed as half life; format: ADME, Microsome
[14] = tested on: Rattus norvegicus; test: Antipsychotic activity in orally dosed Sprague-Dawley rat assessed as inhibition of PCP-induced hyperactivity administered 20 mins before PCP stimulation and measured after 1 hr; format: functional, organism-based; conditions: dose 1-10 mg/kg, time 80.0 min
How it was run: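 Male Sprague-Dawley rats dosed orally 20 min before PCP (5 mg/kg) injection. Locomotor activity recorded for 1 h after PCP, read as total travel distance. Mean ± standard error of the mean, n = 8-10 per group.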

[15] = Metabolic stability in rat liver microsomes assessed as half life; format: ADME, Microsome

T1 sequence (P35462 whole entry): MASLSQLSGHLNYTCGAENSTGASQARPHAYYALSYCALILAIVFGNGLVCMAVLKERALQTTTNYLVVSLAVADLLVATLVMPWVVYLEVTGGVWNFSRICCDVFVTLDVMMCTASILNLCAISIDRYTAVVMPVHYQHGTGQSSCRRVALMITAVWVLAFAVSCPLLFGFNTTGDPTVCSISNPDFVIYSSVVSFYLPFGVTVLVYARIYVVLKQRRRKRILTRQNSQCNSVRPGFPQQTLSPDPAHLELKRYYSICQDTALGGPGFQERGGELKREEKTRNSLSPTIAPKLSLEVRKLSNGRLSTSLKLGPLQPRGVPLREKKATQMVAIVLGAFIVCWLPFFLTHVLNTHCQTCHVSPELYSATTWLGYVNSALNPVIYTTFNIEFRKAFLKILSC
T2 sequence (P28223 whole entry): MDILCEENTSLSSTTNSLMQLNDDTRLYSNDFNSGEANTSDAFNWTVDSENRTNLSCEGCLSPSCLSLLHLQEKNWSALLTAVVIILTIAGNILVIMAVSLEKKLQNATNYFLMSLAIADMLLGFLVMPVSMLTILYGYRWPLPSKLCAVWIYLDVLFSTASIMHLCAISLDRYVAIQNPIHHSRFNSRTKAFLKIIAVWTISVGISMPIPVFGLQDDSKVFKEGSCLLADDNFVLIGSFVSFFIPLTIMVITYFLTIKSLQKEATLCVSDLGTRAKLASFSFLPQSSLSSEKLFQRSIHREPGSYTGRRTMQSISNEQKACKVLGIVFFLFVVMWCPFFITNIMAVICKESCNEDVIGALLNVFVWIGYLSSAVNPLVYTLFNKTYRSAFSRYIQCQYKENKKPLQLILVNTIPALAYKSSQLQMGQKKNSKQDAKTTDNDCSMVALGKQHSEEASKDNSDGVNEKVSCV
T4 sequence (P14416 whole entry): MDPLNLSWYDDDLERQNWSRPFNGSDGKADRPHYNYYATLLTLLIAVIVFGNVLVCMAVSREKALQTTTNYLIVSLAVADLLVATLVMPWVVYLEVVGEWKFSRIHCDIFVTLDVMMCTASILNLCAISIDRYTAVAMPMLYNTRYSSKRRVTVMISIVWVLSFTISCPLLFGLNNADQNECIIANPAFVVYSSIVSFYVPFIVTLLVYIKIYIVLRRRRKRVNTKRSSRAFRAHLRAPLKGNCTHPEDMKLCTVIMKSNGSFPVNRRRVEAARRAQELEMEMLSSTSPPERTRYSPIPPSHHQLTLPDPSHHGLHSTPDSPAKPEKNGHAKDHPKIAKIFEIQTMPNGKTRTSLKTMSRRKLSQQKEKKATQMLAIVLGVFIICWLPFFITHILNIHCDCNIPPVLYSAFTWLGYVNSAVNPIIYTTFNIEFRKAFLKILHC
Chain of Histamine H1 receptor (Homo sapiens) (P35367 whole entry): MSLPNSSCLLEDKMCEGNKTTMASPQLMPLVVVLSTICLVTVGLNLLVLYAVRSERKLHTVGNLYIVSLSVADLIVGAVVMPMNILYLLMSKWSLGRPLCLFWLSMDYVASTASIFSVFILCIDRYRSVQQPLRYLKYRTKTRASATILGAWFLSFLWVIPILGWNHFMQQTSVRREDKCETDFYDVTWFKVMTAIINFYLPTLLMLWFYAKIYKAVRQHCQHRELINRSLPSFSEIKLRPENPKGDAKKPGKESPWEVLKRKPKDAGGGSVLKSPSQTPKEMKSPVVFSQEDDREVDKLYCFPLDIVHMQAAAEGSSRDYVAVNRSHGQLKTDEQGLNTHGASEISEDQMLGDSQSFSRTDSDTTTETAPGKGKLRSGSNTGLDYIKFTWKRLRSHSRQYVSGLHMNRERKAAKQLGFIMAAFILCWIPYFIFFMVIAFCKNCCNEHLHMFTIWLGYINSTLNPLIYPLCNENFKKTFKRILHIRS

Row | Structure (SMILES) | inhibition [1] | Ki [2] | inhibition [3] | Ki [4] | inhibition [5] | Ki [6] | other results
1 | C[C@H]1CN(CC[C@H]2CC[C@H](N3C(=O)[C@H]4CCCC[C@H]4C3=O)CC2)CCc2ccc(Cl)cc21 | 86.1% | 9.3 nM | 76.9% | 6.6 nM | 63.2% | 14.1 nM | –
2 | C[C@H]1CN(CC[C@H]2CC[C@H](N3C(=O)CCC3=O)CC2)CCc2ccc(Cl)cc21 | 62.4% | 191 nM | 47.4% | 93.4 nM | 62.1% | – | inhibition [7]: 79.8%
3 | C[C@H]1CN(CC[C@H]2CC[C@H](NC(=O)N(C)c3ccccc3)CC2)CCc2ccc(Cl)cc21 | 75% | 17.2 nM | 58.8% | – | 38.6% | 189 nM | inhibition ([8]; filed as antagonist): 82.3%
4 | CCN(CC)C(=O)N[C@H]1CC[C@H](CCN2CCc3ccc(Cl)cc3[C@@H](C)C2)CC1 | 69.2% | 15 nM | 73.6% | – | 29.1% | 91.1 nM | inhibition [8]: 75.2%
5 | CCN(C)C(=O)N[C@H]1CC[C@H](CCN2CCc3ccc(Cl)cc3[C@@H](C)C2)CC1 | 49.7% | 7.2 nM | 85.9% | 36 nM | 43.5% | 23.9 nM | –
6 | CCCC(=O)N[C@H]1CC[C@H](CCN2CCc3ccc(Cl)cc3[C@@H](C)C2)CC1 | 27% | 8.1 nM | 52.7% | – | 18.7% | 84 nM | inhibition [8]: 81.3%
7 | C[C@H]1CN(CC[C@H]2CC[C@H](NC(=O)C3CC3)CC2)CCc2ccc(Cl)cc21 | 33.2% | 8.2 nM | 56.6% | 191 nM | 57.6% | 9.8 nM | –
8 | C[C@H]1CN(CC[C@H]2CC[C@H](NC(=O)Nc3ccccc3)CC2)CCc2ccc(Cl)cc21 | – | 1.5 nM | 67% | – | 53.8% | 2.8 nM | inhibition ([1]; filed as antagonist): 88.2%
9 | C[C@H]1CN(CC[C@H]2CC[C@H](N3C(=O)[C@@H]4[C@@H]5CC[C@@H](C5)[C@@H]4C3=O)CC2)CCc2ccc(Cl)cc21 | – | 3.3 nM | 80.8% | 24.9 nM | 79.2% | 31.6 nM | –
10 | CC1CN(CC[C@H]2CC[C@H](NC(=O)N(C)C)CC2)CCc2ccc(Cl)cc21 (mixture of isomers) | 25.8% | – | 19.6% | – | 38% | – | inhibition [7]: 54.5%; inhibition [8]: 26.9%; inhibition [9]: 68%
11 | C[C@H]1CN(CC[C@H]2CC[C@H](NC(=O)N3CCOCC3)CC2)CCc2ccc(Cl)cc21 | 33.3% | 1.8 nM | 50.6% | – | 48% | 2.9 nM | inhibition [8]: 86.1%
12 | C[C@H]1CN(CC[C@H]2CC[C@H](N3C(=O)c4ccccc4C3=O)CC2)CCc2ccc(Cl)cc21 | 40.8% | – | 36.3% | – | 37.2% | 5.8 nM | inhibition [8]: 82.6%; inhibition [9]: 82%
13 | C[C@H]1CN(CC[C@H]2CC[C@H](N3C(=O)[C@@H]4[C@H](C3=O)[C@@H]3C=C[C@H]4C3)CC2)CCc2ccc(Cl)cc21 | – | 6.9 nM | 82.8% | 22.8 nM | 74.4% | 43.7 nM | –
14 | C[C@H]1CN(CC[C@H]2CC[C@H](NC(=O)[C@@H]3CCCO3)CC2)CCc2ccc(Cl)cc21 | 32.2% | 19.1 nM | 69.6% | 98.3 nM | 36.4% | 20.6 nM | –
15 | C[C@H]1CN(CC[C@H]2CC[C@H](NC(=O)N(C)C)CC2)CCc2ccc(Cl)cc21 | 59.6% | 0.5 nM | – | 14.5 nM | 44.1% | 5.9 nM | Ki [10]: 25.6 nM; microsomal CLint [11]: 59.7 µL/min/mg; microsomal CLint [12]: 42.4 µL/min/mg; half-life [13]: 32.7 min; Activity [14]: Dose-dependent effect; half-life [15]: 23.2 min
16 | COc1ccc2c(c1)[C@]13CCCC[C@@H]1[C@H](C2)N(C)CC3 [DEXTROMETHORPHAN] | – | – | – | – | – | – | microsomal CLint [12]: 59.7 µL/min/mg; half-life [13]: 23.2 min
17 | C[C@H]1CN(CC[C@H]2CC[C@H](NC(=O)C3CCCCC3)CC2)CCc2ccc(Cl)cc21 | 36.8% | 17.5 nM | 38.2% | – | 35.3% | 99.3 nM | inhibition [8]: 69.9%
18 | C[C@@H]1CN(CC[C@H]2CC[C@H](NC(=O)N(C)C)CC2)CCc2ccc(Cl)cc21 | 46.5% | 195 nM | 72% | – | 48.3% | 290 nM | inhibition [8]: 83.9%
19 | C[C@H]1CN(CC[C@H]2CC[C@H](NC(=O)[C@@H]3CCCN3)CC2)CCc2ccc(Cl)cc21 | 60.1% | 9.5 nM | 89% | 74.7 nM | 75.8% | 25.3 nM | –
20 | C[C@H]1CN(CC[C@H]2CC[C@H](NC(=O)N3CCCC3)CC2)CCc2ccc(Cl)cc21 | 56.8% | 1.1 nM | 87.4% | 5.3 nM | 60.3% | 6.3 nM | –
21 | C[C@H]1CN(CC[C@H]2CC[C@H](N3C(=O)CC4(CCCC4)CC3=O)CC2)CCc2ccc(Cl)cc21 | – | 1.2 nM | – | 4.3 nM | 60.9% | 12.1 nM | Ki [10]: 16.2 nM
22 | COc1ccc2[nH]c([S+]([O-])Cc3ncc(C)c(OC)c3C)nc2c1 (centres undefined) [OMEPRAZOLE] | – | – | – | – | – | – | microsomal CLint [11]: 193 µL/min/mg; half-life [15]: 38.5 min
23 | C[C@H]1CN(CC[C@H]2CC[C@H](NC(=O)c3ccco3)CC2)CCc2ccc(Cl)cc21 | – | 1.8 nM | – | 10.6 nM | – | 19.3 nM | –
24 | CN1CCN(C2=Nc3cc(Cl)ccc3Nc3ccccc32)CC1 | – | – | – | – | – | – | Activity [14]: Dose-dependent effect
